Data reported in ChEMBL document CHEMBL1122347, “synthesis and antihypertensive activity of 2-sulfonamido- and 2-sulfamido-1,3,4,6,7,11b alpha-hexahydro-2H-benzo[a]quinolizines” (1983).
Several values for one entry are separate records, joined by “and”; a condition that tells them apart may be missing. Equal entries are not always repeated. Activity calls are given as the source filed them. The calls are words filed in the database; no cut-off is given here.

Experiments:
Rattus norvegicus [1] = assay: Antihypertensive activity in DOCA/saline rat dosed at 50 mg/kg, po expressed as percent rise in heart rate after 2 h; format: functional
How it was run: (§1)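 Hypertensive rats were kept only if systolic pressure was at least 155 mmHg, in groups of four. They were dosed orally in 0.5% (hydroxypropyl)methylcellulose/0.9% saline vehicle (10 mL/kg), with a vehicle-alone control. Systolic pressure was measured by tail-cuff with a pneumatic pulse transducer in 37 °C housing before dosing and at 2, 6 and 24 h. Heart rate was taken from pulse traces. Means ± SE; ANOVA against control, p > 0.05 nonsignificant.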

Rattus norvegicus [2] = assay: Antihypertensive activity in DOCA/saline rat dosed at 50 mg/kg, po expressed as percent rise in heart rate after 6 h; NS is not significant; format: functional, organism-based; set-up: dose 50 mg/kg; how it was run: as §1
Rattus norvegicus [3] = assay: Antihypertensive activity in DOCA/saline rat dosed at 50 mg/kg, po expressed as percent fall in blood pressure after 2 h; format: functional; how it was run: as §1
Rattus norvegicus [4] = assay: Antihypertensive activity in DOCA/saline rat dosed at 50 mg/kg, po expressed as percent fall in blood pressure after 6 h; NS is not significant; format: functional, organism-based; set-up: dose 50 mg/kg; how it was run: as §1
Rattus norvegicus [5] = assay: Antihypertensive activity in DOCA/saline rat dosed at 50 mg/kg, administered perorally expressed as percent fall in blood pressure after 2 h; NS is not significant; format: functional, organism-based; set-up: dose 50 mg/kg; how it was run: as §1
Rattus norvegicus [6] = assay: Antihypertensive activity in DOCA/saline rat dosed at 50 mg/kg, administered perorally expressed as percent fall in blood pressure after 6 h; NS is not significant; format: functional, organism-based; set-up: dose 50 mg/kg; how it was run: as §1
Rattus norvegicus [7] = assay: (§2) Antihypertensive activity in DOCA/saline rat dosed at 50 mg/kg, administered perorally expressed as percent rise in heart rate after 2 h; NS is not significant; format: functional, organism-based; set-up: dose 50 mg/kg; how it was run: as §1
Rattus norvegicus [8] = assay: Antihypertensive activity in DOCA/saline rat dosed at 50 mg/kg, administered perorally expressed as percent rise in heart rate after 6 h; NS is not significant; format: functional, organism-based; set-up: dose 50 mg/kg; how it was run: as §1
Rattus norvegicus [9] = assay: Antihypertensive activity in DOCA/saline rat dosed at 50 mg/kg, administered perorally expressed as percent fall in blood pressure after 2 h; format: functional; conditions: route oral; how it was run: as §1
Rattus norvegicus [10] = assay: Antihypertensive activity in DOCA/saline rat dosed at 50 mg/kg, administered perorally expressed as percent rise in heart rate after 2 h; format: functional; conditions: route oral; how it was run: as §1
Rattus norvegicus [11] = assay: Antihypertensive activity in DOCA/saline rat dosed at 50 mg/kg, administered perorally expressed as percent fall in blood pressure after 6 h; format: functional; conditions: route oral; how it was run: as §1
Rattus norvegicus [12] = organism: Rattus norvegicus; conditions: Heart, 2 mg/kg
Rattus norvegicus [13] = organism: Rattus norvegicus; conditions: 2 mg/kg
Rattus norvegicus [14] = assay: Antihypertensive activity in DOCA/saline rat dosed at 50 mg/kg administered perorally expressed as percent rise in heart rate after 2 h; NS is not significant; format: functional, organism-based; set-up: dose 50 mg/kg; how it was run: as §1
Rattus norvegicus [15] = assay: Antihypertensive activity in DOCA/saline rat dosed at 50 mg/kg, administered perorally expressed as percent rise in heart rate after 6 h; NS is not significant,; format: functional, organism-based; set-up: dose 50 mg/kg; how it was run: as §1
Rattus norvegicus [16] = assay: Antihypertensive activity in DOCA/saline rat dosed at 10 mg/kg, administered perorally expressed as percent fall in blood pressure after 6 h; NS is not significant; format: functional, organism-based; set-up: dose 10 mg/kg; how it was run: as §1
Rattus norvegicus [17] = assay: Antihypertensive activity in DOCA/saline rat dosed at 25 mg/kg, administered perorally expressed as percent fall in blood pressure after 2 h; format: functional; conditions: route oral; how it was run: as §1
Rattus norvegicus [18] = assay: Antihypertensive activity in DOCA/saline rat dosed at 25 mg/kg, administered perorally expressed as percent fall in blood pressure after 6 h; format: functional; conditions: route oral; how it was run: as §1
Rattus norvegicus [19] = assay: Antihypertensive activity in DOCA/saline rat dosed at 10 mg/kg, administered perorally expressed as percent fall in blood pressure after 2 h; format: functional; conditions: route oral; how it was run: as §1
Rattus norvegicus [20] = assay: Antihypertensive activity in DOCA/saline rat dosed at 50 mg/kg, administered perorally expressed as percent rise in heart rate after 2 h; NS is not significant,; format: functional, organism-based; set-up: dose 50 mg/kg; how it was run: as §1
Rattus norvegicus [21] = assay: Antihypertensive activity in DOCA/saline rat dosed at 10mg/kg, administered perorally expressed as percent rise in heart rate after 2 h; format: functional; how it was run: as §1
Rattus norvegicus [22] = assay: Antihypertensive activity in DOCA/saline rat dosed at 25 mg/kg, administered perorally expressed as percent rise in heart rate after 6 h; NS is not significant; format: functional, organism-based; set-up: dose 25 mg/kg; how it was run: as §1
Rattus norvegicus [23] = assay: Antihypertensive activity in DOCA/saline rat dosed at 25 mg/kg, po administered perorally expressed as percent rise in heart rate after 2 h; NS is not significant; format: functional, organism-based; set-up: dose 25 mg/kg; how it was run: as §1
Rattus norvegicus [24] = assay: Antihypertensive activity in DOCA/saline rat dosed at 10 mg/kg, administered perorally expressed as percent rise in heart rate after 6 h; NS is not significant; format: functional, organism-based; set-up: dose 10 mg/kg; how it was run: as §1
Rattus norvegicus [25] = assay: Antihypertensive activity in DOCA/saline rat dosed at 50 mg/kg, po administered perorally expressed as percent rise in heart rate after 2 h; format: functional; how it was run: as §1
Rattus norvegicus [26] = assay: Antihypertensive activity in DOCA/saline rat dosed at 50 mg/kg, administered perorally expressed as percent rise in heart rate after 6 h; format: functional; conditions: route oral; how it was run: as §1
Rattus norvegicus [27] = assay: Antihypertensive activity in DOCA/saline rat dosed at 25 mg/kg, administered perorally expressed as percent fall in blood pressure after 6 h; NS is not significant; format: functional, organism-based; set-up: dose 25 mg/kg; how it was run: as §1
Rattus norvegicus [28] = assay: Antihypertensive activity in DOCA/saline rat dosed at 25 mg/kg, administered perorally expressed as percent rise in heart rate after 2 h; NS is not significant; format: functional, organism-based; set-up: dose 25 mg/kg; how it was run: as §1
Rattus norvegicus [29] = assay: Antihypertensive activity in DOCA/saline rat dosed at 25 mg/kg, administered perorally expressed as percent fall in blood pressure after 2 h; NS is not significant; format: functional, organism-based; set-up: dose 25 mg/kg; how it was run: as §1
Rattus norvegicus [30] = assay: as §2; format: functional, organism-based; set-up: dose 50 mg/kg; how it was run: as §1; remark: listed apart in the source
Rattus norvegicus [31] = assay: Antihypertensive activity in DOCA/saline rat dosed at 25 mg/kg, po administered perorally expressed as percent rise in heart rate after 6 h; NS is not significant; format: functional, organism-based; set-up: dose 25 mg/kg; how it was run: as §1
Rattus norvegicus [32] = assay: Antihypertensive activity in DOCA/saline rat dosed at 10mg/kg, administered perorally expressed as percent fall in blood pressure after 6 h; NS is not significant; format: functional, organism-based; how it was run: as §1
Rattus norvegicus [33] = assay: Antihypertensive activity in DOCA/saline rat dosed at 10 mg/kg, administered perorally expressed as percent fall in blood pressure after 2 h; NS is not significant; format: functional, organism-based; set-up: dose 10 mg/kg; how it was run: as §1

Row | Compound | Decrease in blood pressure (Rattus norvegicus [5]) | Decrease in blood pressure (Rattus norvegicus [6]) | Rise HR (Rattus norvegicus [7]) | Rise HR (Rattus norvegicus [8]) | Decrease in blood pressure (Rattus norvegicus [9]) | Decrease in blood pressure (Rattus norvegicus [11]) | other results
1 | Cc1ccc(N(CC2=NCCN2)c2cccc(O)c2)cc1 [PHENTOLAMINE] | – | – | – | – | – | – | Rise HR (Rattus norvegicus [1]): 23%; Rise HR (Rattus norvegicus [2]): inactive; Decrease in blood pressure (Rattus norvegicus [3]): 36%; Decrease in blood pressure (Rattus norvegicus [4]): inactive
2 | CCS(=O)(=O)N[C@H]1CCN2CCc3ccccc3[C@@H]2C1 | inactive | inactive | inactive | inactive | – | – | –
3 | O=S(=O)(N[C@@H]1CCN2CCc3ccccc3[C@@H]2C1)c1ccccc1 | inactive | inactive | inactive | inactive | – | – | –
4 | CNS(=O)(=O)N[C@@H]1CCN2CCc3ccccc3[C@@H]2C1.Cl | – | – | – | inactive | 35% | 18% | Rise HR (Rattus norvegicus [10]): 23%
5 | CN([C@@H]1CCN2CCc3ccccc3[C@@H]2C1)S(C)(=O)=O | inactive | inactive | inactive | inactive | – | – | –
6 | Cl.O=S(=O)(N[C@H]1CCN2CCc3ccccc3[C@@H]2C1)c1ccccc1 | inactive | – | inactive | inactive | – | 18% | –
7 | NNc1nncc2ccccc12 | – | – | – | – | – | – | Rise HR (Rattus norvegicus [12]): inactive; Decrease in blood pressure (Rattus norvegicus [13]): inactive
8 | CS(=O)(=O)N[C@@H]1CCN2CCc3ccc(Cl)cc3[C@@H]2C1 | inactive | inactive | inactive | inactive | – | – | –
9 | CN(C)S(=O)(=O)N[C@@H]1CCN2CCc3ccccc3[C@@H]2C1.Cl | – | – | inactive | inactive | 45% | 31% | –
10 | CS(=O)(=O)N[C@H]1CCN2CCc3ccccc3[C@@H]2C1 | inactive | inactive | – | – | – | – | Rise HR (Rattus norvegicus [14]): inactive; Rise HR (Rattus norvegicus [15]): inactive
11 | COc1cc2c(cc1OC)[C@@H]1C[C@H](NS(C)(=O)=O)CCN1CC2.Cl | – | – | – | inactive | 44% | 35% | Rise HR (Rattus norvegicus [10]): 16%
12 | CS(=O)(=O)N[C@@H]1CCN2CCc3ccccc3[C@@H]2C1.Cl | – | – | – | – | 53% | 68% | Decrease in blood pressure (Rattus norvegicus [16]): inactive; Decrease in blood pressure (Rattus norvegicus [17]): 50%; Decrease in blood pressure (Rattus norvegicus [18]): 50%; Decrease in blood pressure (Rattus norvegicus [19]): 28%; Increase in heart rate (Rattus norvegicus [20]): Not significant; Rise HR (Rattus norvegicus [21]): 39%; Rise HR (Rattus norvegicus [22]): inactive; Increase in heart rate (Rattus norvegicus [8]): inactive; Rise HR (Rattus norvegicus [23]): inactive; Rise HR (Rattus norvegicus [24]): inactive
13 | Cl.O=S(=O)(N[C@@H]1CCN2CCc3ccccc3[C@@H]2C1)N1CCCC1 | inactive | inactive | – | inactive | – | – | Rise HR (Rattus norvegicus [10]): 22%
14 | O=S(=O)(Nc1ccccc1)N[C@@H]1CCN2CCc3ccccc3[C@@H]2C1 | inactive | inactive | inactive | inactive | – | – | –
15 | CCCS(=O)(=O)N(C)[C@@H]1CCN2CCc3ccccc3[C@@H]2C1.Cl | – | inactive | – | – | 38% | – | Rise HR (Rattus norvegicus [25]): 15%; Rise HR (Rattus norvegicus [26]): 21%; Decrease in blood pressure (Rattus norvegicus [27]): inactive; Rise HR (Rattus norvegicus [28]): inactive; Decrease in blood pressure (Rattus norvegicus [29]): inactive; Rise HR (Rattus norvegicus [22]): inactive
16 | CCS(=O)(=O)N[C@@H]1CCN2CCc3ccccc3[C@@H]2C1.Cl | – | – | inactive | – | – | 43% | Rise HR (Rattus norvegicus [26]): 22%; Decrease in blood pressure (Rattus norvegicus [17]): 42%; Decrease in blood pressure (Rattus norvegicus [27]): inactive; Rise HR (Rattus norvegicus [15]): inactive; Rise HR (Rattus norvegicus [30]): inactive; Decrease in blood pressure (Rattus norvegicus [9]; 50 mg/kg): 56% and 37%; Rise HR (Rattus norvegicus [28]): inactive; Rise HR (Rattus norvegicus [31]): inactive
17 | CCN(CC)S(=O)(=O)N[C@@H]1CCN2CCc3ccccc3[C@@H]2C1.Cl | – | inactive | inactive | inactive | 29% | – | –
18 | CCS(=O)(=O)N(C)[C@@H]1CCN2CCc3ccccc3[C@@H]2C1.Cl | – | – | – | – | – | – | Decrease in blood pressure (Rattus norvegicus [17]): 36%; Decrease in blood pressure (Rattus norvegicus [27]): inactive; Rise HR (Rattus norvegicus [28]): inactive; Rise HR (Rattus norvegicus [22]): inactive
19 | Cl.NS(=O)(=O)N[C@@H]1CCN2CCc3ccccc3[C@@H]2C1 | – | – | – | inactive | 48% | 50% | Decrease in blood pressure (Rattus norvegicus [32]): inactive; Decrease in blood pressure (Rattus norvegicus [33]): inactive; Rise HR (Rattus norvegicus [10]): 24%; Rise HR (Rattus norvegicus [21]): 24%; Rise HR (Rattus norvegicus [24]): inactive
20 | CCCS(=O)(=O)N[C@@H]1CCN2CCc3ccccc3[C@@H]2C1.Cl | – | – | – | inactive | 28% | 46% | Rise HR (Rattus norvegicus [10]): 14%
21 | COc1cc2c(cc1OC)[C@@H]1C[C@H](NS(N)(=O)=O)CCN1CC2.Cl | – | inactive | inactive | inactive | 22% | – | –
